In brackets after ≈: the same amount, converted by molar mass.
Columns and labels:
Format in all cases: functional
[1] = test system: Streptococcus pneumoniae; assay: Antibacterial activity against macrolide-susceptible Streptococcus pneumoniae after overnight incubation by agar dilution method
How it was run: (§1)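 Agar dilution MICs on Mueller-Hinton agar with 5% sheep blood. Inoculum 10^4 CFU/spot, incubated overnight at 35°C in ambient air. Clinical S. pneumoniae or group A streptococcal isolates; resistance genotypes (erm(B), erm(A), mef(A)/mef(E)) were assigned by PCR. S. pneumoniae ATCC 49619 served as QC strain in each run. Range, MIC50 and MIC90 reported per phenotype group.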

[2] = test system: Streptococcus pneumoniae; assay: Antibacterial activity against Streptococcus pneumoniae harboring mutation in 23S rRNA after overnight incubation by agar dilution method
How it was run: (§2)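 Clinical isolates collected 1998–2008, with macrolide-resistance genes confirmed by PCR. MICs by agar dilution on Mueller-Hinton agar with 5% sheep blood. Inoculum 10^4 CFU/spot, incubated overnight at 35°C in ambient air. S. pneumoniae ATCC 49619 was the quality-control strain in every run.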

[3] = test system: Streptococcus pyogenes; assay: Antibacterial activity against macrolide-resistant Streptococcus pyogenes harboring erm(A) gene after overnight incubation by agar dilution method; how it was run: as §1
[4] = test system: Streptococcus pyogenes; assay: Antibacterial activity against macrolide-resistant Streptococcus pyogenes harboring mef(A) gene after overnight incubation by agar dilution method; how it was run: as §1
[5] = test system: Streptococcus pyogenes; assay: Antibacterial activity against Streptococcus pyogenes harboring erm(B) gene after overnight incubation by agar dilution method; how it was run: as §2
[6] = test system: Streptococcus pneumoniae; assay: Antibacterial activity against Streptococcus pneumoniae harboring erm(A) gene after overnight incubation by agar dilution method; how it was run: as §2
[7] = test system: Streptococcus pyogenes; assay: Antibacterial activity against Streptococcus pyogenes harboring erm(A) gene after overnight incubation by agar dilution method; how it was run: as §2
[8] = test system: Streptococcus pneumoniae; assay: Antibacterial activity against penicillin-intermediate Streptococcus pneumoniae after overnight incubation by agar dilution method
How it was run: (§3)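 Agar dilution on Mueller-Hinton agar supplemented with 5% sheep blood, inoculum 10^4 CFU/spot, read after overnight incubation at 35°C in ambient air. Clinical isolates with defined genotypes; S. pneumoniae ATCC 49619 quality control strain included in each run. MIC50/MIC90 are MICs inhibiting 50% and 90% of isolates.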

[9] = test system: Streptococcus pyogenes; assay: Antibacterial activity against macrolide-susceptible Streptococcus pyogenes after overnight incubation by agar dilution method; how it was run: as §3
[10] = test system: Streptococcus pyogenes; assay: Antibacterial activity against Streptococcus pyogenes harboring mutation in L4 ribosomal protein after overnight incubation by agar dilution method; how it was run: as §2
[11] = test system: Streptococcus pneumoniae; assay: Antibacterial activity against Streptococcus pneumoniae harboring mef(A) gene after overnight incubation by agar dilution method; how it was run: as §2
[12] = test system: Streptococcus pyogenes; assay: Antibacterial activity against Streptococcus pyogenes harboring mef(A) gene after overnight incubation by agar dilution method; how it was run: as §2
[13] = test system: Streptococcus pneumoniae; assay: Antibacterial activity against quinolone-resistant Streptococcus pneumoniae after overnight incubation by agar dilution method
How it was run: (§4)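 Agar dilution on Mueller-Hinton agar supplemented with 5% sheep blood. Inoculum 10^4 CFU/spot, incubated overnight at 35°C in ambient air. Test strains were clinical pneumococcal isolates. S. pneumoniae ATCC 49619 was included as the quality control strain in each run. MIC range, MIC50 and MIC90 were reported for each susceptibility category.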

[14] = test system: Streptococcus pneumoniae; assay: Antibacterial activity against quinolone-susceptible Streptococcus pneumoniae after overnight incubation by agar dilution method; how it was run: as §4
[15] = test system: Streptococcus pneumoniae; assay: Antibacterial activity against penicillin-susceptible Streptococcus pneumoniae after overnight incubation by agar dilution method; how it was run: as §4
[16] = test system: Streptococcus pneumoniae; assay: Antibacterial activity against macrolide-resistant Streptococcus pneumoniae harboring mef(A) gene after overnight incubation by agar dilution method; how it was run: as §1
[17] = test system: Streptococcus pyogenes; assay: Antibacterial activity against macrolide-resistant Streptococcus pyogenes harboring erm(B) gene after overnight incubation by agar dilution method; how it was run: as §1
[18] = test system: Streptococcus pneumoniae; assay: Antibacterial activity against penicillin-resistant Streptococcus pneumoniae after overnight incubation by agar dilution method; how it was run: as §4
[19] = test system: Streptococcus pneumoniae; assay: Antibacterial activity against Streptococcus pneumoniae harboring mutation in L4 ribosomal protein after overnight incubation by agar dilution method; how it was run: as §2
[20] = test system: Streptococcus pneumoniae; assay: Antibacterial activity against macrolide-resistant Streptococcus pneumoniae harboring mutation in L4 ribosomal protein after overnight incubation by agar dilution method; how it was run: as §1
[21] = test system: Streptococcus pneumoniae; assay: Antibacterial activity against Streptococcus pneumoniae harboring erm(B) and mef(A) gene after overnight incubation by agar dilution method; how it was run: as §2
[22] = test system: Streptococcus pneumoniae; assay: Antibacterial activity against macrolide-resistant Streptococcus pneumoniae harboring erm(B) and mef(A) gene after overnight incubation by agar dilution method; how it was run: as §1
[23] = test system: Streptococcus pneumoniae; assay: Antibacterial activity against macrolide-resistant Streptococcus pneumoniae harboring erm(B) gene after overnight incubation by agar dilution method; how it was run: as §1
[24] = test system: Streptococcus pneumoniae; assay: Antibacterial activity against Streptococcus pneumoniae harboring erm(B) gene after overnight incubation by agar dilution method; how it was run: as §2

CC[C@H]1OC(=O)[C@H](C)[C@@H](O[C@H]2C[C@@](C)(OC)[C@@H](O)[C@H](C)O2)[C@H](C)[C@@H](O[C@@H]2O[C@H](C)C[C@H](N(C)C)[C@H]2O)[C@](C)(O)C[C@@H](C)C(=O)[C@H](C)[C@@H](O)[C@]1(C)O [ERYTHROMYCIN]
MIC50 [1]: 0.06 µg/mL (≈ 0.0818 µM) | MIC90 [1]: 0.125 µg/mL (≈ 0.17 µM) | MIC [2]: 8 µg/mL (≈ 10.9 µM) | MIC50 [3]: 4 µg/mL (≈ 5.45 µM) | MIC90 [3]: > 64 µg/mL | MIC50 [4]: 16 µg/mL (≈ 21.8 µM) | MIC90 [4]: 32 µg/mL (≈ 43.6 µM) | MIC50 [5]: > 64 µg/mL | MIC90 [5]: > 64 µg/mL | MIC [6]: 2 µg/mL (≈ 2.73 µM) | MIC50 [7]: 4 µg/mL (≈ 5.45 µM) | MIC90 [7]: > 64 µg/mL | MIC50 [8]: > 64 µg/mL | MIC90 [8]: > 64 µg/mL | MIC50 [9]: 0.06 µg/mL (≈ 0.0818 µM) | MIC90 [9]: 0.125 µg/mL (≈ 0.17 µM) | MIC [10]: 2 µg/mL (≈ 2.73 µM) | MIC50 [11]: 4 µg/mL (≈ 5.45 µM) | MIC90 [11]: 32 µg/mL (≈ 43.6 µM) | MIC50 [12]: 16 µg/mL (≈ 21.8 µM) | MIC90 [12]: 32 µg/mL (≈ 43.6 µM) | MIC50 [13]: 0.06 µg/mL (≈ 0.0818 µM) | MIC50 [14]: > 64 µg/mL | MIC90 [14]: > 64 µg/mL | MIC50 [15]: 4 µg/mL (≈ 5.45 µM) | MIC90 [15]: > 64 µg/mL | MIC50 [16]: 4 µg/mL (≈ 5.45 µM) | MIC90 [16]: 32 µg/mL (≈ 43.6 µM) | MIC50 [17]: > 64 µg/mL | MIC90 [17]: > 64 µg/mL

C[C@H]1COc2c(N3CCN(C)CC3)c(F)cc3c(=O)c(C(=O)O)cn1c23.C[C@H]1COc2c(N3CCN(C)CC3)c(F)cc3c(=O)c(C(=O)O)cn1c23.O [LEVOFLOXACIN]
MIC50 [1]: 1 µg/mL | MIC90 [1]: 16 µg/mL | MIC50 [18]: 1 µg/mL | MIC90 [18]: 2 µg/mL | MIC [2]: 0.06 µg/mL | MIC50 [3]: 0.5 µg/mL | MIC90 [3]: 1 µg/mL | MIC50 [19]: 1 µg/mL | MIC90 [19]: 2 µg/mL | MIC50 [4]: 0.5 µg/mL | MIC90 [4]: 1 µg/mL | MIC50 [5]: 0.5 µg/mL | MIC90 [5]: 1 µg/mL | MIC50 [20]: 1 µg/mL | MIC90 [20]: 2 µg/mL | MIC50 [7]: 0.5 µg/mL | MIC90 [7]: 1 µg/mL | MIC50 [8]: 1 µg/mL | MIC90 [8]: 2 µg/mL | MIC50 [9]: 0.5 µg/mL | MIC90 [9]: 0.5 µg/mL | MIC [10]: 0.5 µg/mL | MIC50 [11]: 1 µg/mL | MIC90 [11]: 2 µg/mL | MIC50 [12]: 0.5 µg/mL | MIC90 [12]: 1 µg/mL | MIC50 [21]: 1 µg/mL | MIC90 [21]: 16 µg/mL | MIC50 [13]: 16 µg/mL | MIC90 [13]: 16 µg/mL | MIC50 [22]: 1 µg/mL | MIC90 [22]: 16 µg/mL | MIC50 [23]: 1 µg/mL | MIC90 [23]: 2 µg/mL | MIC50 [14]: 1 µg/mL | MIC90 [14]: 2 µg/mL | MIC50 [15]: 1 µg/mL | MIC90 [15]: 16 µg/mL | MIC50 [24]: 1 µg/mL | MIC90 [24]: 2 µg/mL | MIC50 [16]: 1 µg/mL | MIC90 [16]: 2 µg/mL | MIC50 [17]: 0.5 µg/mL | MIC90 [17]: 1 µg/mL

Source: ChEMBL document CHEMBL1240350, “In vitro activity of CEM-101 against Streptococcus pneumoniae and Streptococcus pyogenes with defined macrolide resistance mechanisms” (Antimicrob Agents Chemother, 2010)
